MT stabilizer: microtubule stabilizers in HeLa cells, primary screen, imaging, high-content imaging; HeLa tubulin immunostaining HCS, 24 h; share of cells brighter than vehicle mean+2SD; AID 2205, 2009; 200,000 compounds, 0.83% hits; % tubulin-high responders, % at 10 µM;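 active means plate Z-score above 3 for both tubulin-high and condensed-nucleus cell shares, with cell loss under 80%, at 10 µM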;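 further: anti alpha tubulin signal scored within the nucleus-defined area of each cell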
bCat nuc transl: modulators of beta-catenin nuclear translocation, primary screen, imaging, HeLa cells, immunofluorescence, high-content. nuclear translocation activity, % at 5 µM. 190,000 compounds, 0.3% hits;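 active means nuclear translocation activity above 50% at 5 µM, with a well cell count of 50 or more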;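 further: per-cell ratio of nuclear to cytoplasmic median beta-catenin stain intensity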
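assay system = human HeLa cells, endogenous beta-catenin | times = compound treatment 24 h, 37°C, 5% CO2 | detection = Anti-beta-catenin immunofluorescence on PFA-fixed, Triton-permeabilized cells, DAPI nuclei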
HSV replic up: enhancers of HSV replication in host cells, fold increase, host cell viability; maximum fold increase; 220,000 compounds, 0.005% hits; HSV replication augmentation in cells; AID 1956, 2009; in the data active means maximum fold increase above about 1.5; tested in PC3 cells
Dynein cargo inh: inhibitors of GR-EGFP nuclear translocation, primary screen, dynein cargo transport inhibitor project, imaging, high-content, 3617.4 mouse cells | test concentration mostly 20 µM; stimulated with dexamethasone, 1 µM; hits give low values | z-score, hits read low | 220,000 compounds, 0.47% hits | AID 1381, 2008;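 active means plate z-score of nuclear minus cytoplasmic receptor signal below a set negative limit, without overly bright fluorescence or cell loss, cut at about -3.5 in these data, passing the limit was not always enough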;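 further: z-score of nuclear minus cytoplasmic ring GR-EGFP intensity difference per well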
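medium = tetracycline-free induction medium containing charcoal-stripped FBS | also added = 1.0 µM final dexamethasone stimulus | schedule = 48 h induction, 1 h compound, 30 min dex at 37 °C | technique = fixed, Hoechst-stained cells imaged at 10x for EGFP | measure = GR-EGFP nuclear translocation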
Lmaj promast: Leishmania major promastigote growth inhibition, primary screen | Leishmania major promastigotes, resazurin fluorescence viability | inhibition, % at 10 µM | 200,000 compounds, 9% hits; in the data active means inhibition above about 50%;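 further: promastigotes grown with compound for 44 hours at 28 °C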
Of the large screens only hits and unclear results are named; the others gave an inactive call. Sampled rows, rich in hits. Any-hit rate of the full collection: about 8.9%.

COc1ccc(/C=N/NC(=O)c2nc(-c3ccccc3)cc(-c3ccccc3)n2)cc1	none
Cc1cc(C(=O)COC(=O)c2ccc[nH]c2=O)c(C)n1C1CC1	none
O=C(N/N=C/c1ccncc1)c1cccc(NC(=O)c2ccccc2Cl)c1	Lmaj promast 62.4
Cc1ccc(NC(=O)C2=CCN(S(=O)(=O)c3ccc(F)cc3)CC2)c(C)c1	none (no result: HSV replic up)
COc1ccc(/C=C2\C(=O)N(c3nc(-c4ccc(Br)cc4)cs3)N=C2c2ccccc2)cc1	none (no result: bCat nuc transl, HSV replic up)
COc1ccc(C(=O)Nc2oc(-c3ccccc3)c(-c3ccccc3)c2C#N)cc1	Lmaj promast 86.3
COc1ccc2[nH]c3c4c(ccc3c2c1)C(=O)C=CC4=O	Dynein cargo inh -5.2 (no result: MT stabilizer, Lmaj promast)
O=c1[nH]c(=O)n(Cc2ccco2)c2c1C(C(F)(F)F)(C(F)(F)F)N=C(CCC1CCCCC1)N2	none
CCNS(=O)(=O)c1cc(OC)ccc1OC	none (no result: bCat nuc transl)
Cc1ccc(NC(=O)CCNC(=O)c2ccco2)cc1	none
O=C(CC12CC3CC(CC(C3)C1)C2)N/N=C/c1ccncc1	Lmaj promast 68
Cc1ccc(NC(=O)NCc2ccc3c(c2)OCO3)cc1C	none
CCN(CC)S(=O)(=O)c1ccc(N2CCCC2)c(NC(=O)Cc2ccccc2)c1	none (no result: MT stabilizer, Lmaj promast)
CCCCC(=O)Nc1ccc(C(N)=O)cc1	none
COc1cc2cc(C(c3nnnn3C3CCCC3)N3CCCCCC3)c(=O)[nH]c2cc1OC (stereo unspecified)	none
CC1(C)CC(=O)C(C(=O)/C=C/NCCc2ccccc2)C(=O)C1	none
Cc1ccc(CNc2nc(-c3cccs3)nc3ccccc23)cc1	Lmaj promast 76
CC(=O)Oc1ccc(-c2ccc(C(=O)Nc3cccc(S(=O)(=O)N4CCOCC4)c3)cc2)cc1	none
CC1=C(C)CC(C(=O)N2CCN(C/C=C/c3ccccc3)CC2)C(C(=O)O)C1 (stereo unspecified)	none
O=C(c1ccc(S(=O)(=O)c2ccccc2Cl)c([N+](=O)[O-])c1)N1CCCCCC1	Lmaj promast 98
CC1CN(CC(O)COc2ccc(C(C)C)cc2)CC(C)O1 (stereo unspecified)	Lmaj promast 92 (no result: bCat nuc transl)
COc1cc(OC)cc(-c2nnc(Sc3ccc(C=O)cc3[N+](=O)[O-])o2)c1	Lmaj promast 52
COC(=O)c1ccccc1NC(=O)CSc1nc(-c2ccco2)cc(C(F)(F)F)n1	MT stabilizer 14
Cc1ccc(-c2nnc3ccc(SCC(=O)NCc4ccco4)nn23)cc1	none
CCCCn1c(SCC(=O)c2ccc3c(c2)NC(=O)CO3)nc2cc(S(N)(=O)=O)ccc21	none
COC1=C(Nc2ccc(O)cc2)C(=O)c2ccccc2C1=O	Lmaj promast 53
O=C(O)c1ccccc1SC1CC(=O)N(c2ccccc2)C1=O (stereo unspecified)	Lmaj promast 51
Clc1ccc(OCCN2CCCCC2)cc1Cl	Lmaj promast 79 (no result: HSV replic up)
OCCN1CCN(C(=S)c2ccc(Cl)c(Cl)c2)CC1	Lmaj promast 85
CCCCCC(=O)NC(=S)Nc1ccccc1C(=O)OC	none
CCOC(=O)C(=O)Nc1cccc(C(=O)OCC)c1	none (no result: bCat nuc transl)
C=CCn1c(CC(=O)OC)csc1=Nc1ccc(C(C)=O)cc1	none
O=C(Cc1ccc(-n2cccc2)cc1)NCc1cccs1	MT stabilizer 29.3, bCat nuc transl 165.1
O=C(Nc1ccc(F)cc1)NC1(C(=O)NCc2cccs2)CCCCC1	Lmaj promast 87
COc1cc(-c2cc(C(=O)Nc3ccc(S(=O)(=O)NCc4ccco4)cc3)c3ccccc3n2)cc(OC)c1OC	Lmaj promast 75.8 (no result: bCat nuc transl)
COc1ccc(-c2cnnn2-c2ccc(NC(=O)c3ccc(S(=O)(=O)N4CCCCC4)cc3)cc2)cc1OC	Lmaj promast 96

Screening data: PubChem, several laboratories
